Bioassay records (PubChem)
In the library only some 0.92% were active in any assay of this set; here they are far more common.
FN deposit inh: fibronectin deposition inhibition | inhibition, % at 12.6 µM | AID 743247 | 350,000 tested, 0.086% active | AH1F fibroblasts, Alexa488-fibronectin deposition fluorescence, overnight;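 active means mean inhibition across replicates of 30% or more, regardless of how many single replicates reach that level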;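 further: positive control wells lacked labelled fibronectin entirely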
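Measured by – fluorescence 485/525 nm · System – AH1F fibroblast monolayer, labelled fibronectin deposition · Amount – 10000 cells per well · Buffer or medium – serum-reduced DMEM (2% serum) · Doses – single dose, pinned · Also added – fluorescent fibronectin at 24 nM final · Schedule – 1 h cell attachment, overnight exposure to compound and label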
AF4-AF9 inh: MLL-AF4/AF9 protein interaction inhibition. P42568. inhibition, % at 10 µM. AID 651704. 350,000 tested, 0.47% active. AlphaScreen, biotin-AF4 peptide binding to FLAG-AF9;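 active means every replicate reaching a set inhibition limit, whatever the replicate mean, cut at about 25% in these data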;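 further: 0% = plate neutral control median and 100% = total signal loss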
Target sequence (P42568 whole entry, looked up): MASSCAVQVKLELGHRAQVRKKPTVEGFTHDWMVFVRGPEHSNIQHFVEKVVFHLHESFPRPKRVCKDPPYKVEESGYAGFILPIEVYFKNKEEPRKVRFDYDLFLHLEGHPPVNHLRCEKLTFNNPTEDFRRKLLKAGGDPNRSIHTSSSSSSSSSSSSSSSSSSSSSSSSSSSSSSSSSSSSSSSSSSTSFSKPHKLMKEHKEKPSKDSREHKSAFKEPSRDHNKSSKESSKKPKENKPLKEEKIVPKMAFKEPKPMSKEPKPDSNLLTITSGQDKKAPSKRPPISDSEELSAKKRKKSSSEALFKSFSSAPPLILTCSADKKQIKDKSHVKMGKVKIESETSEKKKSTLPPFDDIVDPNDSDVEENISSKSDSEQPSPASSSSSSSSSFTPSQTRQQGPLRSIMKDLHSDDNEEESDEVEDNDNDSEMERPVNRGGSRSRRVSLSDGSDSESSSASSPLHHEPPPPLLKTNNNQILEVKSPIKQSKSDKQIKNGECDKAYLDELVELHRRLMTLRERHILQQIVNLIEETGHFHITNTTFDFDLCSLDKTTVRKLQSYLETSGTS
RAD54 inh: blocks human RAD54 Holliday junction branch migration; inhibition, % at 10.4 µM; FAM/BHQ fluorescence; AID 602329; Q92698; 360,000 tested, 0.14% active;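 active means mean normalized replicate activity at least 40 and at least half of replicates scoring 40 or more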;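 further: 0% = median of neutral control wells and 100% = median of positive control wells; inhibitors cause a drop in the FAM fluorescence signal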
RAD52 anneal inh: blocks human RAD52 DNA annealing. AID 651710. inhibition, % at 18.7 µM. 360,000 tested, 0.46% active. recombinant RAD52 DNA annealing, FRET fluorescence. P43351;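 active means every replicate showing at least 50% inhibition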
Glyco luc inh: N-linked glycosylation inhibition; D54 ERlucT glycosylation luciferase reporter, 24 h; percent of 100 nM tunicamycin response; reporter increase, % at 12.5 µM; 360,000 tested, 0.23% active; AID 588692;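 active means mean luciferase reporter signal, scaled so untreated is 0 and the glycosylation-blocking control 100, at or above a set limit in every replicate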;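 further: luciferase carries N-glycosylation sites so blocking glycosylation raises the light; 0% = median of neutral control wells and 100% = median of 100 nM tunicamycin wells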
Starred values were filed as active, the others as inactive; ? = inconclusive; · = no result given.

SMILES | FN deposit inh | AF4-AF9 inh | RAD54 inh | RAD52 anneal inh | Glyco luc inh
COC1=CC(=O)c2c(ccc3ncnc(N)c23)C1=O | 31* | -5 | · | 1 | -20
Cc1ccc(C2(CCNCc3ccc(N(C)C)cc3)CCOC(C(C)C)C2)cc1 (centres undefined) | -3 | 40* | · | -41 | -4
C[C@@H]1CN([C@@H](C)CO)C(=O)c2cccc(NS(=O)(=O)c3ccc(F)cc3)c2O[C@H]1CN(C)C(=O)Nc1ccc2c(c1)OCO2 | · | -2 | 2 | -12 | ·
CC(=O)NC[C@@H]1[C@@H](c2ccc(-c3ccccc3F)cc2)[C@@H](CO)N1C(C)=O | 2 | 2 | 5 | -8 | ·
Cc1noc(C)c1S(=O)(=O)Nc1ccc2c(c1)C(=O)N([C@H](C)CO)C[C@@H](C)[C@@H](CN(C)S(=O)(=O)c1ccc(F)cc1)OCCCC[C@@H](C)O2 | · | 2 | -9 | 57* | ·
Cc1ccc(S(=O)(=O)N(C)C[C@H]2Oc3ccc(NC(=O)c4ccncc4)cc3CC(=O)N([C@@H](C)CO)C[C@H]2C)cc1 | · | 1 | 6 | -3 | ·
C/C(=N\NC(=O)c1c([N+](=O)[O-])c(C)nn1C)c1ccc(NC(=O)C2CCCC2)cc1 | 20 | 1 | 15 | 3 | 33*
O=c1cc(-c2ccccc2)oc2ccc(O)cc12 | 7 | 3 | 16 | -6 | 3
Cc1noc(C)c1S(=O)(=O)N(C)C[C@@H]1Oc2ccc(NS(=O)(=O)c3ccc(F)cc3)cc2CC(=O)N([C@H](C)CO)C[C@@H]1C | · | 8 | · | 12 | ·
C[C@@H]1ON(C)[C@H]2C[C@H]3c4cc(Nc5ccccc5)ccc4CCN3C[C@@H]12 | -2 | · | · | 3 | ·
COc1ccc2c3c(n(C)c2c1)[C@H](CO)NCC31CCN(CC2CC2)CC1 | · | -1 | · | 63* | ·
CC(C)N1CCc2c(sc(NC(=O)c3cc(-c4cccs4)nc4ccccc34)c2C(N)=O)C1 | · | · | 78* | · | -5
CCOc1ccc(NCc2cccn2-c2nnc(N3CCC(C(=O)NCCCN4CCCCC4)CC3)s2)cc1 | -2 | 33* | 9 | 24 | -5
CCOc1ccc(-c2cc(N)n(S(=O)(=O)c3ccc(OC)c(OC)c3)n2)cc1 | 7 | 44* | 2 | -16 | 2
COc1ccc(CN(C)C[C@@H]2Oc3ccc(NC(=O)CCCCCC(=O)Nc4ccccc4N)cc3CC(=O)N([C@H](C)CO)C[C@@H]2C)cc1 | · | 0 | · | -19 | ·
CCOc1ccc(N2C(=O)CSC23CCCCC3)cc1 | · | · | -16 | · | -1
COc1ccc2nc(C)cc(N3CCC(C(N)=O)CC3)c2c1 | 1 | -3 | 28 | -7 | 2
COc1ccc2c3c([nH]c2c1)[C@H](CO)N(C(=O)NC(C)C)CC31CCN(Cc2ccccc2)CC1 | · | 13 | · | · | ·
C[C@@H]1CCCCO[C@H](CN(C)Cc2ccc3c(c2)OCO3)[C@@H](C)CN([C@@H](C)CO)C(=O)c2cc(NS(=O)(=O)c3ccc(Cl)cc3)ccc2O1 | 10 | 15 | -1 | 61* | ·
O=C(Nc1ccc2c(c1)[C@@H]1C[C@H](CC(=O)N3CCOCC3)O[C@H](CO)[C@@H]1O2)c1ccc2c(c1)OCO2 | -10 | · | 0 | · | ·
COc1cccc(CN2[C@H](CO)[C@@H](c3ccccc3)C23CN(C(=O)C2CCOCC2)C3)c1 | · | 1 | · | -1 | ·
O=C(Nc1ccccc1[N+](=O)[O-])c1cc(S(=O)(=O)N2CCOCC2)cs1 | 4 | 4 | 4 | -14 | -1
C[C@H](CO)N1C[C@H](C)[C@@H](CN(C)Cc2ccc(C(F)(F)F)cc2)Oc2ccc(NS(C)(=O)=O)cc2C1=O | · | -4 | -4 | 13 | ·
C[C@H](CO)N1C[C@H](C)[C@@H](CN(C)C)Oc2ccc(NC(=O)Nc3ccc(F)cc3)cc2CC1=O | · | 1 | 4 | 0 | ·
Nc1c(N(CCC2=CCCCC2)C(=O)COc2ccc(F)cc2Cl)c(=O)[nH]c(=O)n1Cc1ccccc1 | -10 | -1 | -8 | -15 | 56*
SMILES | FN deposit inh | AF4-AF9 inh | RAD54 inh | RAD52 anneal inh | Glyco luc inh
Cc1ccc(S(=O)(=O)NC[C@H]2CC[C@H]3[C@H](CN3Cc3cc(F)ccc3F)O2)cc1 | · | -1 | · | 61* | ·
C[C@H]1CN([C@@H](C)CO)C(=O)Cc2cc(N(C)C)ccc2O[C@H]1CN(C)Cc1ccc(Oc2ccccc2)cc1 | · | 48* | -20 | 6 | ·
COc1cc2c(cc1OC)C(=O)N1[C@H]3c4ccccc4OC[C@@H]3[C@H](c3ccccc3)[C@]1(C)C(=O)N2 | -10 | · | 0 | -15 | 41*
O=C1/C(=C/c2ccc(O)c(O)c2)SC(=S)N1Nc1ccccc1 | · | · | · | · | -4
COc1cc(-c2noc(C)c2-c2ccc3[nH]ccc3c2)cc(OC)c1OC | · | · | 2 | · | 48*
O=C(C[C@@H]1CC[C@H]2[C@@H](COC[C@@H](O)CN2S(=O)(=O)c2ccccc2)O1)NCc1ccc(-c2ccccc2)cc1 | -2 | 10 | -1 | 59* | ·
C[C@H]1CN([C@@H](C)CO)C(=O)c2cc(NC(=O)Cc3ccccc3)ccc2O[C@H]1CN(C)CC1CCCCC1 | -9 | -3 | 7 | 6 | ·
CCS(=O)(=O)N[C@H]1CC[C@@H](CC(=O)NCc2ccc(F)cc2)O[C@@H]1CO | -10 | -2 | 5 | -30 | ·
COc1ccccc1-c1cnc2c(c1)C(=O)N([C@H](C)CO)C[C@@H](C)[C@@H](CN(C)Cc1ccc(F)cc1)O2 | 2 | ? | 9 | 9 | ·
Clc1ccc(C2=Nn3c(nnc3-c3n[nH]c4c3CCC4)SC2)cc1Cl | 10 | · | 0 | · | 81*
CC(C)NC(=S)N/N=C/c1ccccc1[N+](=O)[O-] | -2 | -2 | · | -19 | 2
COc1ccc(C[C@@H]2CCc3cnnn3COC[C@H](C(C)C)NC2=O)cc1 | 1 | 17 | · | 16 | ·
CC(=O)Nc1ccc(CNc2ncnc3ccc(-c4c(C)noc4C)cc23)cc1 | -5 | 0 | 3 | -6 | 50*
O=C1C(NS(=O)(=O)c2cccs2)=C(N2CCN(Cc3ccccc3)CC2)C(=O)c2ccccc21 | 6 | 54* | · | -3 | 12
CCCCCCCCCCOC(=O)C[N+](C)(C)C/C=C(/C)Cl | -17 | -10 | 12 | 49 | -1
CCOC(=O)c1cc(NC(=O)N(C(C)C)C(C)C)c(C)nc1C | 5 | · | -2 | · | 1
CCN1CCN(c2cc(N3CCN(C(=O)c4ccco4)CC3)c3c4c(onc24)-c2ccccc2C3=O)CC1 | · | · | 19 | · | -7
